Experimental data: PMC3625064 (Molecular cell, 2012)
Entries after “also recorded” stand apart in the source; their conditions may differ. No end group written: not given here.

Columns and labels:
LSD2 [1] = biological target: T1, LSD2 (Homo sapiens, UniProt Q8NB78); experiment: H3K4me2 peptide; type: biochemical; conditions: 50 μM H3K4me2 peptide (1–21), 50 mM Tris-HCl pH 8.5, 50 mM KCl, 5 mM MgCl2, 5% glycerol, 37°C, 30 min; MALDI-TOF MS
T1 sequence (Q8NB78 1-822): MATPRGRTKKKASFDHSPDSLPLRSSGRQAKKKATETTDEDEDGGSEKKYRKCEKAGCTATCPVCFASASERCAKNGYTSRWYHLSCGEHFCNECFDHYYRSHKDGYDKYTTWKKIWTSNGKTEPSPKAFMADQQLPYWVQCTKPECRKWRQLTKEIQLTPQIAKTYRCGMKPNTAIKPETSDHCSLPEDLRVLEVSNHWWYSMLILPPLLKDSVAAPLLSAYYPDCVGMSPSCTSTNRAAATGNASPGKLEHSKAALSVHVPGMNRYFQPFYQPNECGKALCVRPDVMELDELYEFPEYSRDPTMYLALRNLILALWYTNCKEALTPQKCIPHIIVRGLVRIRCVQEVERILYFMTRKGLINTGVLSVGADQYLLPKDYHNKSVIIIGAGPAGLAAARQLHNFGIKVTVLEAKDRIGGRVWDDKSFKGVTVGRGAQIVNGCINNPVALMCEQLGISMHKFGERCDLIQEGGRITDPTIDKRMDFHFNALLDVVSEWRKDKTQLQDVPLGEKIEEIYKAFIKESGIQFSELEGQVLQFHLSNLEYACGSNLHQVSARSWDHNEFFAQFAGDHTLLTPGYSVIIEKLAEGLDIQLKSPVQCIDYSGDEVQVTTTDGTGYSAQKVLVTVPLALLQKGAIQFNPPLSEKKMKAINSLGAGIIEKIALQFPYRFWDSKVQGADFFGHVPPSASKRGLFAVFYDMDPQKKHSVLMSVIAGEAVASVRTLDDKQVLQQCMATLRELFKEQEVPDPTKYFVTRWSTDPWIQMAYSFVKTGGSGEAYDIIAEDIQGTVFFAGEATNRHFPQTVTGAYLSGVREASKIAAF
How it was run: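 Purified LSD2, full-length or truncated (residues 51–822), incubated with NPAC-derived peptides or proteins and 50 μM H3K4me2 peptide (residues 1–21, >95% pure by HPLC and MS) in 50 mM Tris-HCl pH 8.5, 50 mM KCl, 5 mM MgCl2, 5% glycerol, 37°C, 30 min. Products desalted on C18 tips; MALDI-TOF MS at constant laser intensity across samples.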

LSD2 [2] = biological target: T1, LSD2; experiment: nucleosome demethylation assay, stimulation; type: biochemical
LSD2 [3] = biological target: T1, LSD2; experiment: GST pull-down of His-LSD2; type: binding; conditions: GST pull-down of purified His-LSD2, SDS-PAGE, Coomassie blue staining
How it was run: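 GST and GST-tagged wild-type or mutant NPAC proteins (linker-region and binding-site mutants) were used to pull down purified His-LSD2. His-LSD2 in input and bound fractions was resolved by SDS-PAGE and stained with Coomassie blue.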

[4] = biological target: T2, LSD2 (residues 51–822), as crystallised with NPAC (human, UniProt Q8NB78 51-822); experiment: crystal structure
T2 sequence: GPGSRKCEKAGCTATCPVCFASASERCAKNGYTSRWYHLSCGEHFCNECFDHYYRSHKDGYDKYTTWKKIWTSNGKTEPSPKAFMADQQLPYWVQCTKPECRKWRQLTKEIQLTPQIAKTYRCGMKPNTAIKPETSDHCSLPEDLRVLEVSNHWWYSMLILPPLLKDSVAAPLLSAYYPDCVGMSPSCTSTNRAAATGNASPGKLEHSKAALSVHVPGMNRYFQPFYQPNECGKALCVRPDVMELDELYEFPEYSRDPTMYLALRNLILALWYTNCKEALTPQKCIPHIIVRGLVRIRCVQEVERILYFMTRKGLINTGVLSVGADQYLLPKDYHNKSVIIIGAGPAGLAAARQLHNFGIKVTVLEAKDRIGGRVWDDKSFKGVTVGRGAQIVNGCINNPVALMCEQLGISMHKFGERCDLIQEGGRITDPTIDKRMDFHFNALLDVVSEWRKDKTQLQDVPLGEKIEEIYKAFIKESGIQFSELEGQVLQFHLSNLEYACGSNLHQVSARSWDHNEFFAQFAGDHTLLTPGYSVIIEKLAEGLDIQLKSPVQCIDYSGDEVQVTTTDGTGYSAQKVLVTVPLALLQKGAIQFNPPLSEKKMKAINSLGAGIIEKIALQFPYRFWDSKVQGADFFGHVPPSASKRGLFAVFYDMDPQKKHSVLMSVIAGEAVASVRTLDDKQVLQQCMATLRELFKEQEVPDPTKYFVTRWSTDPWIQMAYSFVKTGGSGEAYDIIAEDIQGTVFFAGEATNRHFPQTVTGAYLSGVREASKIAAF

[5] = biological target: T3, LSD2 used for isothermal titration calorimetry (human, UniProt Q8NB78 1-822); experiment: ITC
T3 sequence (looked up): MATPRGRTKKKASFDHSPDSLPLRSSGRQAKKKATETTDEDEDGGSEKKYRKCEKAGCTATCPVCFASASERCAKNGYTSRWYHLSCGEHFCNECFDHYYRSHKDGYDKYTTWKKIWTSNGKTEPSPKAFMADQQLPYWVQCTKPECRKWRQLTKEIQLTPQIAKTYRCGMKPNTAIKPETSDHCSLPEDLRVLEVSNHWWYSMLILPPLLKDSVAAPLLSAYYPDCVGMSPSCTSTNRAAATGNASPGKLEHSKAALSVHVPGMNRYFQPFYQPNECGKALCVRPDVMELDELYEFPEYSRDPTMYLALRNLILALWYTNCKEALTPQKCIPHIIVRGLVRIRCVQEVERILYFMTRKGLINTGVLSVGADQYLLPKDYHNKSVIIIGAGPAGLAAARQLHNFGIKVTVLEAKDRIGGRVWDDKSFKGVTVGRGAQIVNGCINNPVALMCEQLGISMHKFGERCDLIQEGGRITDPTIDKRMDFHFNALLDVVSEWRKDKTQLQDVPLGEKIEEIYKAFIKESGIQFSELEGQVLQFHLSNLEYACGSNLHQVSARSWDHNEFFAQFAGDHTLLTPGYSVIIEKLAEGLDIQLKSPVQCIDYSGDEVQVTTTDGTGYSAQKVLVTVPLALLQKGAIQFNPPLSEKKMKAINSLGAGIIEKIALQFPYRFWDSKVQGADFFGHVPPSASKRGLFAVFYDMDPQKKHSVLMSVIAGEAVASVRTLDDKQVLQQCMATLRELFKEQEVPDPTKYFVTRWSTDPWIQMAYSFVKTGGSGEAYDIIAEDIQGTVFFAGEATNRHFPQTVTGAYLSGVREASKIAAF

LSD1 = experiment: nucleosome demethylation by LSD1, stimulation by NPAC; type: biochemical, human; conditions: nucleosomes; Figure S1B
LSD2 [6] = biological target: T1, LSD2; experiment: shorter H3K4me2 peptide; type: biochemical; conditions: H3K4me2 peptide (residues 1–15) as substrate; Figures S6A and S6B
How it was run: (§1)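 Purified LSD2 (full-length or residues 51–822) was incubated with NPAC-derived peptides or proteins and an H3K4me2 peptide substrate. Products were desalted on C18 tips and analysed by MALDI-TOF MS at constant laser intensity for me1/me2 masses.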

[7] = tested on: LSD2 histone demethylation in U2OS cells; experiment: immunofluorescence of histone marks in U2OS cells coexpressing LSD2 and NPAC; type: cell-based; conditions: coexpression of NPAC and LSD2; Figure S1D and data not shown
How it was run: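 U2OS cells were transiently transfected with GFP-LSD2 alone or together with NPAC. Histone methylation marks were then detected by immunofluorescence with DAPI as DNA counterstain. Cells expressing similar levels of GFP-LSD2 were compared.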

nucleosomal H3K4me2 = experiment: nucleosome demethylation assay, demethylase activity toward nucleosomal H3K4me2; type: biochemical; conditions: recombinant NPAC, or NPAC complex purified from HeLa cells via TAP; immunoblot
How it was run: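 Nucleosomes purified from HeLa cells were incubated with tandem-affinity-purified NPAC or LSD2 complexes from HeLa cells, with or without added recombinant NPAC. H3K4 demethylation was assessed by SDS-PAGE and immunoblot with methylation-specific histone H3 antibodies.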

LSD2 [8] = biological target: T1, LSD2; experiment: longer H3K4me2 peptide; type: biochemical; conditions: H3K4me2 peptide (1–44) as substrate; Figure S6C
How it was run: as §1

Question: Which “cofactor activity for LSD2 with H3K4me2 peptide (residues 1–21) as substrate” value (from here on “cofactor activity for LSD2”) (LSD2 [1]) does the source give for DPHFHHFLLSQT [NP.WT] here?
Answer: can stimulate LSD2-mediated demethylation of H3K4me2 peptides

Question: And the “cofactor activity stimulating LSD2 demethylation of nucleosomes and synthetic histone peptides (summary)” value (LSD2 [2]; independent of PWWP module, discussion)?
Answer: robust cofactor activity

Question: With DPHAHHFLLSQT [NP.M6] as the molecule, how does the “cofactor activity for LSD2” value (LSD2 [1]) read?
Answer: but not the F217A mutant, can stimulate LSD2-mediated demethylation of H3K4me2 peptides; also recorded: These results were further confirmed in demethylation assays using H3K4me2 peptide substrate (residues 1–21)

B1: NP.d3: truncation protein containing the linker region, residues 152–252; GST-tagged (protein)
chain: SERGSKSPLKRAQEQSPRKRGRPPKDEKDLTIPESSTVKGMMAGPMAAFKWQPTASEPVKDADPHFHHFLLSQTEKPAVCYQAITKKLKICEEETGSTSIQ
modifications: left off: GST, end not stated, kept
Question: With B1 as the molecule, how does the “cofactor activity for LSD2” value (LSD2 [1]) read?
Answer: strong cofactor activity for LSD2

Question: And the “LSD2 binding / interaction” value (LSD2 [3])?
Answer: capable of directly interacting with LSD2

Question: What about the “LSD2 binding / interaction” value (LSD2 [3]; listed as linker region of NPAC) of the same molecule?
Answer: sufficient for LSD2 binding

B2: NPAC linker region (amino acids 152–268), as crystallised with LSD2 (domain or fragment, UniProt Q49A26 152-268, looked up)
chain: SERGSKSPLKRAQEQSPRKRGRPPKDEKDLTIPESSTVKGMMAGPMAAFKWQPTASEPVKDADPHFHHFLLSQTEKPAVCYQAITKKLKICEEETGSTSIQAADSTAVNGSITPTDK
Question: Does B2 bind [4]?
Answer: binds

Question: Which Kd [5] does the source give for DPHFHHFLLSQT (peptide, UniProt Q49A26 214-225, looked up) [wild-type NPAC dodecapeptide (residues 214–225)] here?
Answer: 920 ± 80 nM

Question: For DPHAHHFLLSQT (peptide, UniProt Q49A26 214-225, looked up) [NPAC dodecapeptide (residues 214–225) F217A], which Kd [5] is on record?
Answer: 930 ± 70 nM

B3: NPAC: NPAC/GLYR1 (UniProtKB/Swiss-Prot ID: Q49A26), contains PWWP domain, AT-hook motif, and dehydrogenase domain (protein, UniProt Q49A26 1-553, looked up)
Cytokine-like nuclear factor …: MAAVSLRLGDLVWGKLGRYPPWPGKIVNPPKDLKKPRGKKCFFVKFFGTEDHAWIKVEQLKPYHAHKEEMIKINKGKRFQQAVDAVEEFLRRAKGKDQTSSHNSSDDKNRRNSSEERSRPNSGDEKRKLSLSEGKVKKNMGEGKKRVSSGSSERGSKSPLKRAQEQSPRKRGRPPKDEKDLTIPESSTVKGMMAGPMAAFKWQPTASEPVKDADPHFHHFLLSQTEKPAVCYQAITKKLKICEEETGSTSIQAADSTAVNGSITPTDKKIGFLGLGLMGSGIVSNLLKMGHTVTVWNRTAEKCDLFIQEGARLGRTPAEVVSTCDITFACVSDPKAAKDLVLGPSGVLQGIRPGKCYVDMSTVDADTVTELAQVIVSRGGRFLEAPVSGNQQLSNDGMLVILAAGDRGLYEDCSSCFQAMGKTSFFLGEVGNAAKMMLIVNMVQGSFMATIAEGLTLAQVTGQSQQTLLDILNQGQLASIFLDQKCQNILQGNFKPDFYLKYIQKDLRLAIALGDAVNHPTPMAAAANEVYKRAKALDQSDNDMSAVYRAYIH
modifications: His tag
Question: With B3 as the molecule, how does the “stimulatory effect on nucleosome demethylation by LSD1” value (LSD1) read?
Answer: no stimulatory effect

Question: What about the “cofactor activity with shorter H3K4me2 peptide (residues 1–15)” value (LSD2 [6]) of the same molecule?
Answer: did not detect NPAC cofactor activity

Question: And the “change of H3K9me2 and other histone marks” value [7]?
Answer: no detectable changes

Question: And the “histone demethylase activity toward nucleosomes” value (nucleosomal H3K4me2)?
Answer: possesses no demethylase activity

B4: NPAC F217A protein: full-length F217A NPAC protein (protein, UniProt Q49A26 1-553, looked up, variant F217A)
chain: MAAVSLRLGDLVWGKLGRYPPWPGKIVNPPKDLKKPRGKKCFFVKFFGTEDHAWIKVEQLKPYHAHKEEMIKINKGKRFQQAVDAVEEFLRRAKGKDQTSSHNSSDDKNRRNSSEERSRPNSGDEKRKLSLSEGKVKKNMGEGKKRVSSGSSERGSKSPLKRAQEQSPRKRGRPPKDEKDLTIPESSTVKGMMAGPMAAFKWQPTASEPVKDADPHAHHFLLSQTEKPAVCYQAITKKLKICEEETGSTSIQAADSTAVNGSITPTDKKIGFLGLGLMGSGIVSNLLKMGHTVTVWNRTAEKCDLFIQEGARLGRTPAEVVSTCDITFACVSDPKAAKDLVLGPSGVLQGIRPGKCYVDMSTVDADTVTELAQVIVSRGGRFLEAPVSGNQQLSNDGMLVILAAGDRGLYEDCSSCFQAMGKTSFFLGEVGNAAKMMLIVNMVQGSFMATIAEGLTLAQVTGQSQQTLLDILNQGQLASIFLDQKCQNILQGNFKPDFYLKYIQKDLRLAIALGDAVNHPTPMAAAANEVYKRAKALDQSDNDMSAVYRAYIH
modifications: full-length
Question: For B4, which “stimulation of LSD2 demethylation of the longer H3K4me2 peptide (1–44)” value (LSD2 [8]) is on record?
Answer: very weak or undetectable

Question: What about the “cofactor activity of full-length NPAC protein, more NPAC and LSD2 proteins” value (LSD2 [2]; nucleosome demethylation, more NPAC and LSD2 proteins used, Figure S6E) of the same molecule?
Answer: residual stimulatory activity
